From ChEMBL document CHEMBL1143889, “N-Phenyl and N-phenylalkyl-maleimides acting against Candida spp.: time-to-kill, stability, interaction with maleamic acids” (2008)
Values after ≈ are worked out from the molar mass of the structure shown. Active and inactive are the calls of the source. The calls are words filed in the database; no cut-off is given here.

Assays:
Candida tropicalis = assay: Antifungal activity against Candida tropicalis C 137-1997 after 48 hrs by CLSI M27-A2 method; assay type: functional
Procedure, shortened: (§1)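 Broth microdilution per CLSI M27-A2 in RPMI-1640, with twofold dilutions giving final 250–0.98 µg/mL. The inoculum was modified to 1–5 × 10⁴ CFU/mL instead of 1–5 × 10³, with ketoconazole and amphotericin B as positive controls. MIC was the lowest concentration giving total growth inhibition, read visually. Strains were grown on Sabouraud-chloramphenicol agar for 24 h at 37 °C.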

Candida albicans [1] = assay: Antifungal activity against Candida albicans ATCC 10231 preincubated for 7 days analysed after 24 hrs by CLSI M27-A2 method; assay type: functional
Procedure, shortened: (§2)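 Twofold maleimide dilutions (1000–0.98 µg/mL) in complete M27-A2 medium without inoculum were held at 37 °C, with one plate row filled on each of 7 consecutive days to give 0–7 days of pre-incubation. All wells were then inoculated with C. albicans ATCC 10231 at 1–5 × 10⁴ CFU/mL and incubated for 24 h at 37 °C. MIC was read per row, in duplicate.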

Candida albicans [2] = assay: Antifungal activity against Candida albicans ATCC 10231 pre-incubated for 5 days analysed after 24 hrs by CLSI M27-A2 method; assay type: functional; procedure, shortened: as §2
Candida albicans [3] = assay: Antifungal activity against Candida albicans ATCC 10231 pre-incubated for 1 day analysed after 24 hrs by CLSI M27-A2 method; assay type: functional; procedure, shortened: as §2
Nakaseomyces glabratus = assay: Antifungal activity against Candida glabrata C 115-2000 after 48 hrs by CLSI M27-A2 method; assay type: functional; procedure, shortened: as §1
Candida albicans [4] = assay: Antifungal activity against Candida albicans C 128-2000 after 48 hrs by CLSI M27-A2 method; assay type: functional; procedure, shortened: as §1
Torulaspora delbrueckii = assay: Antifungal activity against Candida coliculosa C 122-2000 after 48 hrs by CLSI M27-A2 method; assay type: functional; procedure, shortened: as §1
Candida albicans [5] = assay: Antifungal activity against Candida albicans C 127-2000 after 48 hrs by CLSI M27-A2 method; assay type: functional; procedure, shortened: as §1
Candida albicans [6] = assay: Antifungal activity against Candida albicans ATCC 10231 pre-incubated for 3 days analysed after 24 hrs by CLSI M27-A2 method; assay type: functional; procedure, shortened: as §2
Candida albicans [7] = assay: Antifungal activity against Candida albicans ATCC 10231 pre-incubated for 4 days analysed after 24 hrs by CLSI M27-A2 method; assay type: functional; procedure, shortened: as §2
Candida albicans [8] = assay: Antifungal activity against Candida albicans ATCC 10231 pre-incubated for 6 days analysed after 24 hrs by CLSI M27-A2 method; assay type: functional; procedure, shortened: as §2
Pichia kudriavzevii = assay: Antifungal activity against Candida krusei C 117-2000 after 48 hrs by CLSI M27-A2 method; assay type: functional; procedure, shortened: as §1
Clavispora lusitaniae = assay: Antifungal activity against Candida lusitaniae C 131-2000 after 48 hrs by CLSI M27-A2 method; assay type: functional; procedure, shortened: as §1
Candida albicans [9] = assay: Antifungal activity against Candida albicans ATCC 10231 after 48 hrs by CLSI M27-A2 method; assay type: functional; details: ATCC 10231, 48 h; procedure, shortened: as §1
Candida albicans [10] = assay: Antifungal activity against Candida albicans ATCC 10231 within 90 mins by time-to-kill study; assay type: functional, organism-based
Procedure, shortened: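 C. albicans ATCC 10231 (2–2.5 × 10⁴ CFU/mL) in 5 mL RPMI-1640 was exposed to 1× MFC of compound at 37 °C with agitation. 10 µL samples taken at 0, 30, 60, 90 and 120 min, and at 4, 8, 12 and 24 h, were plated on drug-free SDA and colonies counted after 24–48 h at 37 °C. Run in duplicate.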

Candida albicans [11] = assay: Antifungal activity against Candida albicans C 129-2000 after 48 hrs by CLSI M27-A2 method; assay type: functional; procedure, shortened: as §1
Candida albicans [12] = assay: Antifungal activity against Candida albicans C 125-2000 after 48 hrs by CLSI M27-A2 method; assay type: functional; procedure, shortened: as §1
Kluyveromyces marxianus = assay: Antifungal activity against Candida kefyr C 123-2000 after 48 hrs by CLSI M27-A2 method; assay type: functional; procedure, shortened: as §1
Candida albicans [13] = assay: Antifungal activity against Candida albicans C 130-2000 after 48 hrs by CLSI M27-A2 method; assay type: functional; procedure, shortened: as §1
Candida parapsilosis = assay: Antifungal activity against Candida parapsilosis C 124-2000 after 48 hrs by CLSI M27-A2 method; assay type: functional; details: Lodderomyces parapsilosis; procedure, shortened: as §1
Candida albicans [14] = assay: Antifungal activity against Candida albicans ATCC 10231 after 24 hrs by CLSI M27-A2 method; assay type: functional; details: ATCC 10231, 24 h; procedure, shortened: as §1
Candida albicans [15] = assay: Antifungal activity against Candida albicans C 126-2000 after 48 hrs by CLSI M27-A2 method; assay type: functional; procedure, shortened: as §1
Candida albicans [16] = assay: Antifungal activity against Candida albicans ATCC 10231 pre-incubated for 2 days analysed after 24 hrs by CLSI M27-A2 method; assay type: functional; procedure, shortened: as §2

O=C1C=CC(=O)N1CCc1ccccc1
MFC (Candida tropicalis): 32.2 µg/mL (≈ 160 µM) | MIC (Candida tropicalis): 15.8 µg/mL (≈ 78.3 µM) | MIC (Candida albicans [1]): 500 µg/mL (≈ 2480 µM) | MIC (Candida albicans [2]): 125 µg/mL (≈ 621 µM) | MIC (Candida albicans [3]): 3.9 µg/mL (≈ 19.4 µM) | MFC (Nakaseomyces glabratus): 3.9 µg/mL (≈ 19.4 µM) | MIC (Nakaseomyces glabratus): 1.95 µg/mL (≈ 9.69 µM) | MFC (Candida albicans [4]): 7.81 µg/mL (≈ 38.8 µM) | MIC (Candida albicans [4]): 3.9 µg/mL (≈ 19.4 µM) | MFC (Torulaspora delbrueckii): 7.81 µg/mL (≈ 38.8 µM) | MIC (Torulaspora delbrueckii): 1.95 µg/mL (≈ 9.69 µM) | MFC (Candida albicans [5]): 3.9 µg/mL (≈ 19.4 µM) | MIC (Candida albicans [5]): 1.95 µg/mL (≈ 9.69 µM) | MIC (Candida albicans [6]): 7.8 µg/mL (≈ 38.8 µM) | MIC (Candida albicans [7]): 31.2 µg/mL (≈ 155 µM) | MIC (Candida albicans [8]): 250 µg/mL (≈ 1240 µM) | MFC (Pichia kudriavzevii): 7.8 µg/mL (≈ 38.8 µM) | MIC (Pichia kudriavzevii): 3.9 µg/mL (≈ 19.4 µM) | MFC (Clavispora lusitaniae): 7.8 µg/mL (≈ 38.8 µM) | MIC (Clavispora lusitaniae): 3.9 µg/mL (≈ 19.4 µM) | MFC (Candida albicans [9]): 7.8 µg/mL (≈ 38.8 µM) | MIC (Candida albicans [9]): 3.9 µg/mL (≈ 19.4 µM) | Activity (Candida albicans [10]): Active | MFC (Candida albicans [11]): 1.95 µg/mL (≈ 9.69 µM) | MIC (Candida albicans [11]): 1.95 µg/mL (≈ 9.69 µM) | MFC (Candida albicans [12]): 1.95 µg/mL (≈ 9.69 µM) | MIC (Candida albicans [12]): 1.95 µg/mL (≈ 9.69 µM) | MFC (Kluyveromyces marxianus): 3.9 µg/mL (≈ 19.4 µM) | MIC (Kluyveromyces marxianus): 3.9 µg/mL (≈ 19.4 µM) | MFC (Candida albicans [13]): 1.95 µg/mL (≈ 9.69 µM) | MIC (Candida albicans [13]): 1.95 µg/mL (≈ 9.69 µM) | MFC (Candida parapsilosis): 3.9 µg/mL (≈ 19.4 µM) | MIC (Candida parapsilosis): 3.9 µg/mL (≈ 19.4 µM) | MIC (Candida albicans [14]): 3.9 µg/mL (≈ 19.4 µM) | MFC (Candida albicans [15]): 7.81 µg/mL (≈ 38.8 µM) | MIC (Candida albicans [15]): 3.9 µg/mL (≈ 19.4 µM) | MIC (Candida albicans [16]): 7.8 µg/mL (≈ 38.8 µM)

O=C1C=CC(=O)N1CCCc1ccccc1
MFC (Candida tropicalis): 32.2 µg/mL (≈ 150 µM) | MIC (Candida tropicalis): 15.8 µg/mL (≈ 73.2 µM) | MIC (Candida albicans [1]): 1000 µg/mL (≈ 4650 µM) | MIC (Candida albicans [2]): 62.5 µg/mL (≈ 290 µM) | MIC (Candida albicans [3]): 3.9 µg/mL (≈ 18.1 µM) | MFC (Nakaseomyces glabratus): 3.9 µg/mL (≈ 18.1 µM) | MIC (Nakaseomyces glabratus): 1.95 µg/mL (≈ 9.06 µM) | MFC (Candida albicans [4]): 7.81 µg/mL (≈ 36.3 µM) | MIC (Candida albicans [4]): 3.9 µg/mL (≈ 18.1 µM) | MFC (Torulaspora delbrueckii): 32.2 µg/mL (≈ 150 µM) | MIC (Torulaspora delbrueckii): 3.9 µg/mL (≈ 18.1 µM) | MFC (Candida albicans [5]): 3.9 µg/mL (≈ 18.1 µM) | MIC (Candida albicans [5]): 1.95 µg/mL (≈ 9.06 µM) | MIC (Candida albicans [6]): 15.8 µg/mL (≈ 73.2 µM) | MIC (Candida albicans [7]): 15.8 µg/mL (≈ 73.2 µM) | MIC (Candida albicans [8]): 125 µg/mL (≈ 581 µM) | MFC (Pichia kudriavzevii): 7.8 µg/mL (≈ 36.2 µM) | MIC (Pichia kudriavzevii): 3.9 µg/mL (≈ 18.1 µM) | MFC (Clavispora lusitaniae): 7.8 µg/mL (≈ 36.2 µM) | MIC (Clavispora lusitaniae): 1.95 µg/mL (≈ 9.06 µM) | MFC (Candida albicans [9]): 7.8 µg/mL (≈ 36.2 µM) | MIC (Candida albicans [9]): 3.9 µg/mL (≈ 18.1 µM) | Activity (Candida albicans [10]): Active | MFC (Candida albicans [11]): 3.9 µg/mL (≈ 18.1 µM) | MIC (Candida albicans [11]): 1.95 µg/mL (≈ 9.06 µM) | MFC (Candida albicans [12]): 1.95 µg/mL (≈ 9.06 µM) | MIC (Candida albicans [12]): 0.97 µg/mL (≈ 4.51 µM) | MFC (Kluyveromyces marxianus): 7.81 µg/mL (≈ 36.3 µM) | MIC (Kluyveromyces marxianus): 15.8 µg/mL (≈ 73.2 µM) | MFC (Candida albicans [13]): 1.95 µg/mL (≈ 9.06 µM) | MIC (Candida albicans [13]): 0.97 µg/mL (≈ 4.51 µM) | MFC (Candida parapsilosis): 3.9 µg/mL (≈ 18.1 µM) | MIC (Candida parapsilosis): 3.9 µg/mL (≈ 18.1 µM) | MIC (Candida albicans [14]): 3.9 µg/mL (≈ 18.1 µM) | MFC (Candida albicans [15]): 1.95 µg/mL (≈ 9.06 µM) | MIC (Candida albicans [15]): 0.97 µg/mL (≈ 4.51 µM) | MIC (Candida albicans [16]): 3.9 µg/mL (≈ 18.1 µM)

O=C(O)/C=C\C(=O)NCc1ccccc1
MIC (Candida tropicalis): > 250 µg/mL | MIC (Nakaseomyces glabratus): > 250 µg/mL | MIC (Candida albicans [4]): > 250 µg/mL | MIC (Torulaspora delbrueckii): > 250 µg/mL | MIC (Candida albicans [5]): > 250 µg/mL | MIC (Pichia kudriavzevii): > 250 µg/mL | MIC (Clavispora lusitaniae): > 250 µg/mL | MIC (Candida albicans [9]): > 250 µg/mL | MIC (Candida albicans [11]): > 250 µg/mL | MIC (Candida albicans [12]): > 250 µg/mL | MIC (Kluyveromyces marxianus): > 250 µg/mL | MIC (Candida albicans [13]): > 250 µg/mL | MIC (Candida parapsilosis): > 250 µg/mL | MIC (Candida albicans [15]): > 250 µg/mL

O=C(O)/C=C\C(=O)NCCc1ccccc1
MIC (Candida tropicalis): > 250 µg/mL | MIC (Nakaseomyces glabratus): > 250 µg/mL | MIC (Candida albicans [4]): > 250 µg/mL | MIC (Torulaspora delbrueckii): > 250 µg/mL | MIC (Candida albicans [5]): > 250 µg/mL | MIC (Pichia kudriavzevii): > 250 µg/mL | MIC (Clavispora lusitaniae): > 250 µg/mL | MIC (Candida albicans [9]): > 250 µg/mL | MIC (Candida albicans [11]): > 250 µg/mL | MIC (Candida albicans [12]): > 250 µg/mL | MIC (Kluyveromyces marxianus): > 250 µg/mL | MIC (Candida albicans [13]): > 250 µg/mL | MIC (Candida parapsilosis): > 250 µg/mL | MIC (Candida albicans [15]): > 250 µg/mL
